Test results: ChEMBL document CHEMBL1147066, “Structural basis of action for a human ether-a-go-go-related gene 1 potassium channel activator” (Proc Natl Acad Sci U S A, 2007); call rule not given here

Assays:
[1] = biological target: T1, Voltage-gated inwardly rectifying potassium channel KCNH2 (Homo sapiens, UniProt Q12809); experiment: Binding affinity to human ERG1 expressed in Xenopus laevis oocytes assessed as half-saturation concentration; assay type: cell-based, Oocyte; conditions: read-out: Activity
[2] = biological target: T1, Voltage-gated inwardly rectifying potassium channel KCNH2; experiment: Activation of human ERG1 isoform 1 expressed in Xenopus laevis oocytes assessed as enhancement of current magnitude by two electrode voltage clamp technique; assay type: cell-based; conditions: oocyte
[3] = biological target: T2, Voltage-gated inwardly rectifying potassium channel KCNH2 (Homo sapiens, UniProt Q12809, L666A); experiment: Activation of human ERG1 L666A mutant expressed in Xenopus laevis oocytes assessed as shifting of voltage dependence of inactivation towards positive potentials at 3 uM by two electrode voltage clamp technique; assay type: cell-based; conditions: oocyte
Outline: (§1)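 hERG1 (WT or point mutant) cRNA injected into Xenopus oocytes; two-electrode voltage clamp 1-5 days later. Bath: 96 mM NaCl, 2 mM KCl, 1 mM CaCl2, 2 mM MgCl2, 5 mM Hepes, pH 7.6. Holding potential -90 mV. Protocols repeated 10-15 min after adding compound to the bath, diluted from a 10 mM DMSO stock; one concentration per oocyte.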

[4] = biological target: Voltage-gated inwardly rectifying potassium channel KCNH2 (Homo sapiens, UniProt Q12809, V549A); experiment: Activation of human ERG1 V549A mutant expressed in Xenopus laevis oocytes assessed as shifting of voltage dependence of inactivation towards positive potentials at 3 uM by two electrode voltage clamp technique; assay type: cell-based; conditions: oocyte; outline: as §1
[5] = biological target: T3, Voltage-gated inwardly rectifying potassium channel KCNH2 (Homo sapiens, UniProt Q12809, F557L); experiment: (§2) Activation of human ERG1 F557L mutant expressed in Xenopus laevis oocytes assessed as slowing of tail current deactivation at 3 uM by two electrode voltage clamp technique; assay type: cell-based; conditions: oocyte; outline: as §1
[6] = biological target: T1, Voltage-gated inwardly rectifying potassium channel KCNH2; experiment: Activation of human ERG1 isoform 1 expressed in Xenopus laevis oocytes assessed as shifting of voltage dependence of inactivation towards positive potentials at 10 uM by two electrode voltage clamp technique; assay type: cell-based; conditions: oocyte; outline: as §1
[7] = biological target: T2, Voltage-gated inwardly rectifying potassium channel KCNH2; experiment: Activation of human ERG1 L666A mutant expressed in Xenopus laevis oocytes assessed as shifting of voltage dependence of inactivation towards positive potentials at 30 uM by two electrode voltage clamp technique; assay type: cell-based; conditions: oocyte; outline: as §1
[8] = biological target: Voltage-gated inwardly rectifying potassium channel KCNH2 (Homo sapiens, UniProt Q12809, L550A); experiment: Activation of human ERG1 L550A mutant expressed in Xenopus laevis oocytes assessed as shifting of voltage dependence of inactivation towards positive potentials at 3 uM by two electrode voltage clamp technique; assay type: cell-based; conditions: oocyte; outline: as §1
[9] = biological target: T4, Voltage-gated inwardly rectifying potassium channel KCNH2 (Homo sapiens, UniProt Q12809, V659A); experiment: (§3) Activation of human ERG1 V659A mutant expressed in Xenopus laevis oocytes assessed as slowing of tail current deactivation at 3 uM by two electrode voltage clamp technique; assay type: cell-based; conditions: oocyte; outline: as §1
[10] = biological target: T3, Voltage-gated inwardly rectifying potassium channel KCNH2; experiment: as §2; assay type: cell-based; conditions: oocyte; outline: as §1; remark: listed apart in the source
[11] = biological target: T1, Voltage-gated inwardly rectifying potassium channel KCNH2; experiment: Activation of human ERG1 isoform 1 expressed in Xenopus laevis oocytes assessed as shifting of voltage dependence of inactivation towards positive potentials at 1 uM by two electrode voltage clamp technique; assay type: cell-based; conditions: oocyte; outline: as §1
[12] = biological target: T5, Voltage-gated inwardly rectifying potassium channel KCNH2 (Homo sapiens, UniProt Q12809, N658A); experiment: (§4) Activation of human ERG1 N658A mutant expressed in Xenopus laevis oocytes assessed as slowing of tail current deactivation at 3 uM by two electrode voltage clamp technique; assay type: cell-based; conditions: oocyte; outline: as §1
[13] = biological target: T1, Voltage-gated inwardly rectifying potassium channel KCNH2; experiment: Activation of human ERG1 expressed in CHO cells assessed as enhancement of current magnitude at 10 uM by two electrode voltage clamp technique; assay type: cell-based
[14] = biological target: T3, Voltage-gated inwardly rectifying potassium channel KCNH2; experiment: Activation of human ERG1 F557L mutant expressed in Xenopus laevis oocytes assessed as shifting of voltage dependence of inactivation towards positive potentials at 30 uM by two electrode voltage clamp technique; assay type: cell-based; conditions: oocyte; outline: as §1
[15] = biological target: Voltage-gated inwardly rectifying potassium channel KCNH2 (Homo sapiens, UniProt Q12809, Y652A); experiment: Activation of human ERG1 Y652A mutant expressed in Xenopus laevis oocytes assessed as slowing of tail current deactivation at 3 uM by two electrode voltage clamp technique; assay type: cell-based; conditions: oocyte; outline: as §1
[16] = biological target: T1, Voltage-gated inwardly rectifying potassium channel KCNH2; experiment: Activation of human ERG1 isoform 1 expressed in Xenopus laevis oocytes assessed as shifting of voltage dependence of inactivation towards positive potentials at 3 uM by two electrode voltage clamp technique; assay type: cell-based; conditions: oocyte; outline: as §1
[17] = biological target: T1, Voltage-gated inwardly rectifying potassium channel KCNH2; experiment: Activation of human ERG1 isoform 1 expressed in Xenopus laevis oocytes assessed as shifting of voltage dependence of inactivation towards positive potentials by two electrode voltage clamp technique; assay type: cell-based, Oocyte; outline: as §1
[18] = biological target: Voltage-gated inwardly rectifying potassium channel KCNH2 (Homo sapiens, UniProt Q12809, I662A); experiment: Activation of human ERG1 I662A mutant expressed in Xenopus laevis oocytes assessed as shifting of voltage dependence of inactivation towards positive potentials at 3 uM by two electrode voltage clamp technique; assay type: cell-based; conditions: oocyte; outline: as §1
[19] = biological target: T5, Voltage-gated inwardly rectifying potassium channel KCNH2; experiment: as §4; assay type: cell-based; conditions: oocyte; outline: as §1; remark: listed apart in the source
[20] = biological target: T1, Voltage-gated inwardly rectifying potassium channel KCNH2; experiment: Activation of human ERG1 isoform 1 expressed in Xenopus laevis oocytes assessed as increase in peak tail current magnitude by two electrode voltage clamp technique; assay type: cell-based, Oocyte
[21] = biological target: T1, Voltage-gated inwardly rectifying potassium channel KCNH2; experiment: Activation of human ERG1 isoform 1 expressed in Xenopus laevis oocytes assessed as shifting of voltage dependence of inactivation towards positive potentials at 30 uM by two electrode voltage clamp technique; assay type: cell-based; conditions: oocyte; outline: as §1
[22] = biological target: Voltage-gated inwardly rectifying potassium channel KCNH2 (Homo sapiens, UniProt Q12809, G628C/S631C); experiment: Effect on human ERG1 G628C/S631C mutant expressed in Xenopus laevis oocytes at 3 uM by two electrode voltage clamp technique; assay type: cell-based; conditions: oocyte
[23] = biological target: Voltage-gated inwardly rectifying potassium channel KCNH2 (Homo sapiens, UniProt Q12809, Y667A); experiment: Activation of human ERG1 Y667A mutant expressed in Xenopus laevis oocytes assessed as shifting of voltage dependence of inactivation towards positive potentials at 3 uM by two electrode voltage clamp technique; assay type: cell-based; conditions: oocyte; outline: as §1
[24] = biological target: T6, Voltage-gated inwardly rectifying potassium channel KCNH2 (Homo sapiens, UniProt Q12809, L553A); experiment: (§5) Activation of human ERG1 L553A mutant expressed in Xenopus laevis oocytes assessed as slowing of tail current deactivation at 3 uM by two electrode voltage clamp technique; assay type: cell-based; conditions: oocyte; outline: as §1
[25] = biological target: T1, Voltage-gated inwardly rectifying potassium channel KCNH2; experiment: Activation of human ERG1 isoform 1 expressed in Xenopus laevis oocytes assessed as slowing of tail current deactivation by two electrode voltage clamp technique; assay type: cell-based; conditions: oocyte; outline: as §1
[26] = biological target: T4, Voltage-gated inwardly rectifying potassium channel KCNH2; experiment: as §3; assay type: cell-based; conditions: oocyte; outline: as §1; remark: listed apart in the source
[27] = biological target: T6, Voltage-gated inwardly rectifying potassium channel KCNH2; experiment: as §5; assay type: cell-based; conditions: oocyte; outline: as §1; remark: listed apart in the source
[28] = biological target: T2, Voltage-gated inwardly rectifying potassium channel KCNH2; experiment: Inhibition of human ERG1 L666A mutant expressed in Xenopus laevis oocytes assessed as decrease in current amplitude by two electrode voltage clamp technique; assay type: cell-based; conditions: oocyte; outline: as §1

With `COc1ccc2nccc(C(=O)CC[C@@H]3CCN(CC#Cc4cc(F)cc(F)c4F)C[C@@H]3C(=O)O)c2c1` as the compound, how does the Kd [1] read?
Its Kd is 9.4 µM.

What about the Activity [2] of the same compound?
Its Activity is “Active”.

And the Activity [3]?
Its Activity is “Active”.

What about the Activity [4] of the same compound?
Its Activity is “Active”.

And the Activity [5]?
The Activity was “Not Active”.

And the Activity [6]?
Its Activity is 28 mV.

And the Activity [7]?
Its Activity is less than 10 mV.

And the Activity [8]?
Its Activity is “Active”.

And the Activity [9]?
The Activity was “Not Active”.

And the Activity [10]?
The Activity was “Not Active”.

And the Activity [11]?
Its Activity is 10.2 mV.

What about the Activity [12] of the same compound?
The Activity was “Not Active”.

And the Activity [13]?
Its Activity is 15%.

What about the Activity [14] of the same compound?
The Activity was less than 10 mV.

What about the Activity [15] of the same compound?
Its Activity is “Active”.

What about the Activity [16] of the same compound?
The Activity was 17.2 mV.

And the EC50 [17]?
Its EC50 is 8 µM.

What about the Activity [18] of the same compound?
Its Activity is “Active”.

And the Activity [19]?
The Activity was “Not Active”.

And the EC50 [20]?
The EC50 was 15 µM.

What about the Activity [21] of the same compound?
Its Activity is 36.9 mV.

And the Activity [22]?
Its Activity is “Not Active”.

What about the Activity [23] of the same compound?
Its Activity is “Active”.

What about the Activity [24] of the same compound?
Its Activity is “Not Active”.

And the Activity [25]?
Its Activity is “Active”.

And the Activity [26]?
The Activity was “Not Active”.

And the Activity [27]?
The Activity was “Not Active”.

And the Activity [28]?
The Activity was “Active”.
